# Measurements reported in ChEMBL document CHEMBL1128718, “2-Substituted penems with amino acid-related side chains: synthesis and antibacterial activity of a new series of beta-lactam antibiotics” (1995).
# Tests used:
# Type in all cases: functional
# Aeromonas = experiment: In Vitro Anti Bacterial Activity (MIC90) against 90% of tested clinical Isolates of Aeromonas species(21)
# Method in brief: (§1)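 Over 500 clinical isolates tested in total; the line gives the isolate count. MIC90 for aerobes by dilution in Mueller Hinton 2 medium, inoculum 10⁴ cells/mL, incubated 24 h at 37 °C.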
# [1] = system: Acinetobacter calcoaceticus subsp. anitratus; experiment: In Vitro Anti Bacterial Activity (MIC90) against 90% of tested clinical Isolates of Acinetobacter anitratus(20); method in brief: as §1
# Moraxella catarrhalis = experiment: In Vitro Anti Bacterial Activity (MIC90) against 90% of tested clinical Isolates of Branhamella catarrhalis(27)
# Bacteroides fragilis = experiment: In Vitro Anti Bacterial Activity (MIC90) against 90% of tested clinical Isolates of Bacteroides fragilis(15)
# Method in brief: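 Anaerobic clinical isolates. MIC90 by dilution in Wilkins-Chalgren agar, inoculum 10⁵ cells/mL, incubated 24–48 h at 37 °C.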
# Clostridium perfringens = experiment: In Vitro Anti Bacterial Activity (MIC90) against 90% of tested clinical Isolates of Clostridium perfringens(27)
# Method in brief: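 MIC90 over clinical isolates of this anaerobic species, taken from the MIC distribution. Anaerobes were tested on Wilkins-Chalgren agar with an inoculum of 10⁵ cells/mL and incubated 24–48 h at 37 °C.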
# Citrobacter freundii = experiment: In Vitro Anti Bacterial Activity (MIC90) against 90% of tested clinical Isolates of Citrobacter freundii(20); method in brief: as §1
# Enterococcus faecalis [2] = experiment: In Vitro Anti Bacterial Activity (MIC90) against 90% of tested clinical Isolates of Enterococcus faecalis(47); method in brief: as §1
# Enterococcus faecium = experiment: In Vitro Anti Bacterial Activity (MIC90) against 90% of tested clinical Isolates of Enterococcus faecium(47); method in brief: as §1
# Enterococcus faecalis [3] = experiment: In Vitro antibacterial activity against (Ef) Enterococcus faecalis ATCC 29212
# Method in brief: (§2)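 Panel of standard ATCC strains plus modified strains: methicillin-resistant, hyperpermeable, β-lactamase-producing (TEM1, TEM2, SHV) and β-lactamase-lacking. MIC determined in Mueller Hinton 2 medium, inoculum 10⁴ cells/mL, incubated 24 h at 37 °C.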
# Escherichia coli [4] = experiment: In Vitro Anti Bacterial Activity (MIC90) against 90% of tested clinical Isolates of Escherichia coli; method in brief: as §1
# Klebsiella aerogenes = experiment: In Vitro Anti Bacterial Activity (MIC90) against 90% of tested clinical Isolates of Enterobacter aerogenes(19); method in brief: as §1
# Escherichia coli [5] = experiment: In Vitro antibacterial activity against (Ec L) Escherichia coli […] strain; method in brief: as §2
# Escherichia coli [6] = experiment: In Vitro antibacterial activity against (Ec SHV) Escherichia coli […] strain; method in brief: as §2
# Escherichia coli [7] = experiment: In Vitro antibacterial activity against (Ec TEM1) Escherichia coli […] strain; method in brief: as §2
# Escherichia coli [8] = experiment: In Vitro antibacterial activity against (Ec TEM2) Escherichia coli […] strain; method in brief: as §2
# Escherichia coli [9] = experiment: In Vitro antibacterial activity against (Ec) Escherichia coli ATCC 25922; method in brief: as §2
# Haemophilus influenzae = experiment: In Vitro Anti Bacterial Activity (MIC90) against 90% of tested clinical Isolates of Haemophilus Influenzae(21)
# Method in brief: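 Clinical isolates. MIC90 in Haemophilus Test Medium Base plus Haemophilus Test Medium Supplement, inoculum 10⁴ cells/mL, incubated 24–48 h at 37 °C.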
# Klebsiella pneumoniae = experiment: In Vitro Anti Bacterial Activity (MIC90) against 90% of tested clinical Isolates of Klebsiella pneumoniae(20); method in brief: as §1
# Listeria monocytogenes = experiment: In Vitro Anti Bacterial Activity (MIC90) against 90% of tested clinical Isolates of Listeria monocytogenes (20); method in brief: as §1
# Pseudomonas aeruginosa [10] = experiment: In Vitro antibacterial activity against (Pa G242) hyperpermeable Pseudomonas aeruginosa strain; method in brief: as §2
# Pseudomonas aeruginosa [11] = experiment: In Vitro antibacterial activity against (Pa) Pseudomonas aeruginosa ATCC 27853; method in brief: as §2
# Pseudomonas aeruginosa [12] = experiment: In Vitro antibacterial activity against (Pa) hyperpermeable Pseudomonas aeruginosa […] strain; method in brief: as §2
# Pseudomonas aeruginosa [13] = experiment: In Vitro Anti Bacterial Activity (MIC90) against 90% of tested clinical Isolates of Pseudomonas aeruginosa(11); method in brief: as §1
# [14] = system: Staphylococcus epidermidis; experiment: In Vitro Anti Bacterial Activity (MIC90) against 90% of tested clinical Isolates of Staphylococcus epidermidis (13); method in brief: as §1
# Streptococcus agalactiae = experiment: In Vitro Anti Bacterial Activity (MIC90) against 90% of tested clinical Isolates of Streptococcus agalactiaeB(21)
# Staphylococcus aureus [15] = experiment: In Vitro Anti Bacterial Activity (MIC90) against 90% of tested clinical Isolates of Staphylococcus aureus MS (6); method in brief: as §1
# Staphylococcus aureus [16] = experiment: In Vitro Anti Bacterial Activity (MIC90) against 90% of tested clinical Isolates of Staphylococcus aureus MV (20)
# Staphylococcus aureus [17] = experiment: In vitro antibacterial activity against Sa MR(I) heterogeneous methicillin resistant Staphylococcus aureus
# Method in brief: (§3)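 MIC was determined in Mueller Hinton 2 medium with an inoculum of 10⁴ cells/mL and incubation for 24 h at 37 °C. Strains: Sa(I) is S. aureus ATCC 29213; Sa MR(I) is a heterogeneous methicillin-resistant S. aureus; Sa MR(II) is a homogeneous methicillin-resistant S. aureus.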
# Staphylococcus aureus [18] = experiment: In vitro antibacterial activity against Sa MR(II) homogeneous methicillin resistant Staphylococcus aureus; method in brief: as §3
# Staphylococcus aureus [19] = experiment: In vitro antibacterial activity against Sa(I) Staphylococcus aureus ATCC 29213; method in brief: as §3
# Staphylococcus aureus [20] = experiment: In vitro antibacterial activity against Sa(II) Staphylococcus aureus ATCC 25923; method in brief: as §2
# Streptococcus pyogenes = experiment: In Vitro Anti Bacterial Activity (MIC90) against 90% of tested clinical Isolates of Streptococcus pyogenes(31)
# Streptococcus pneumoniae = experiment: In Vitro Anti Bacterial Activity (MIC90) against 90% of tested clinical Isolates of Streptococcus pneumoniae (23)
# Yersinia sp. = experiment: In Vitro Anti Bacterial Activity (MIC90) against 90% of tested clinical Isolates of Yersinia species(20); conditions: Yersinia sp. (in: enterobacteria)
# [21] = system: Stenotrophomonas maltophilia; experiment: In Vitro Anti Bacterial Activity (MIC90) against 90% of tested clinical Isolates of Xanthomonas maltophilia(9); method in brief: as §1
# Escherichia coli [22] = experiment: In Vitro antibacterial activity against (Ec DC2) hyperpermeable Escherichia coli strain; method in brief: as §2
smiles,measurement,setting,value
C[C@@H](O)[C@H]1C(=O)N2C(C(=O)O)=C(CN3CCC[C@@H]3C(N)=O)S[C@H]12,MIC90,Aeromonas,0.25 µg/mL
same,MIC90,[1],32 µg/mL
same,MIC90,Moraxella catarrhalis,2 µg/mL
same,MIC90,Bacteroides fragilis,16 µg/mL
same,MIC90,Clostridium perfringens,1 µg/mL
same,MIC90,Citrobacter freundii,1 µg/mL
same,MIC90,Enterococcus faecalis [2],32 µg/mL
same,MIC90,Enterococcus faecium,> 64 µg/mL
same,MIC,Enterococcus faecalis [3],16 µg/mL
same,MIC90,Escherichia coli [4],1 µg/mL
same,MIC90,Klebsiella aerogenes,16 µg/mL
same,MIC,Escherichia coli [5],1 µg/mL
same,MIC,Escherichia coli [6],1 µg/mL
same,MIC,Escherichia coli [7],1 µg/mL
same,MIC,Escherichia coli [8],1 µg/mL
same,MIC,Escherichia coli [9],1 µg/mL
same,MIC90,Haemophilus influenzae,2 µg/mL
same,MIC90,Klebsiella pneumoniae,1 µg/mL
same,MIC90,Listeria monocytogenes,2 µg/mL
same,MIC,Pseudomonas aeruginosa [10],1 µg/mL
same,MIC,Pseudomonas aeruginosa [11],32 µg/mL
same,MIC,Pseudomonas aeruginosa [12],0.25 µg/mL
same,MIC90,Pseudomonas aeruginosa [13],> 64 µg/mL
same,MIC90,[14],0.12 µg/mL
same,MIC90,Streptococcus agalactiae,0.12 µg/mL
same,MIC90,Staphylococcus aureus [15],0.06 µg/mL
same,MIC90,Staphylococcus aureus [16],8 µg/mL
same,MIC,Staphylococcus aureus [17],0.12 µg/mL
same,MIC,Staphylococcus aureus [18],4 µg/mL
same,MIC,Staphylococcus aureus [19],0.06 µg/mL
same,MIC,Staphylococcus aureus [20],0.015 µg/mL
same,MIC90,Streptococcus pyogenes,0.5 µg/mL
same,MIC90,Streptococcus pneumoniae,0.5 µg/mL
same,MIC90,Yersinia sp.,1 µg/mL
same,MIC90,[21],> 64 µg/mL
same,MIC,Escherichia coli [22],0.5 µg/mL
C[C@@H](O)[C@H]1C(=O)N2C(C(=O)O)=C(CN3CCCCC3C(N)=O)S[C@H]12 (stereo not given in full),MIC,Enterococcus faecalis [3],16 µg/mL
same,MIC,Escherichia coli [5],1 µg/mL
same,MIC,Escherichia coli [6],2 µg/mL
same,MIC,Escherichia coli [7],1 µg/mL
same,MIC,Escherichia coli [8],2 µg/mL
same,MIC,Escherichia coli [9],1 µg/mL
same,MIC,Pseudomonas aeruginosa [10],1 µg/mL
same,MIC,Pseudomonas aeruginosa [11],> 64 µg/mL
same,MIC,Pseudomonas aeruginosa [12],4 µg/mL
same,MIC,Staphylococcus aureus [17],0.12 µg/mL
same,MIC,Staphylococcus aureus [18],2 µg/mL
same,MIC,Staphylococcus aureus [19],0.12 µg/mL
same,MIC,Staphylococcus aureus [20],0.06 µg/mL
same,MIC,Escherichia coli [22],1 µg/mL
C[C@@H](O)[C@H]1C(=O)N2C(C(=O)O)=C(CN3C[C@@H](O)C[C@H]3C(N)=O)S[C@H]12,MIC,Enterococcus faecalis [3],16 µg/mL
same,MIC,Escherichia coli [5],2 µg/mL
same,MIC,Escherichia coli [6],2 µg/mL
same,MIC,Escherichia coli [7],1 µg/mL
same,MIC,Escherichia coli [8],2 µg/mL
same,MIC,Escherichia coli [9],0.5 µg/mL
same,MIC,Pseudomonas aeruginosa [10],2 µg/mL
same,MIC,Pseudomonas aeruginosa [11],> 64 µg/mL
same,MIC,Pseudomonas aeruginosa [12],0.5 µg/mL
same,MIC,Staphylococcus aureus [17],0.25 µg/mL
same,MIC,Staphylococcus aureus [18],8 µg/mL
same,MIC,Staphylococcus aureus [19],0.25 µg/mL
same,MIC,Staphylococcus aureus [20],0.12 µg/mL
same,MIC,Escherichia coli [22],2 µg/mL
C[C@@H](O)[C@H]1C(=O)N2C(C(=O)O)=C(CN3C[C@@H](O)C[C@@H]3C(N)=O)S[C@H]12,MIC,Enterococcus faecalis [3],32 µg/mL
same,MIC,Escherichia coli [5],1 µg/mL
same,MIC,Escherichia coli [6],1 µg/mL
same,MIC,Escherichia coli [7],1 µg/mL
same,MIC,Escherichia coli [8],1 µg/mL
same,MIC,Escherichia coli [9],1 µg/mL
same,MIC,Pseudomonas aeruginosa [10],1 µg/mL
same,MIC,Pseudomonas aeruginosa [11],> 64 µg/mL
same,MIC,Pseudomonas aeruginosa [12],0.5 µg/mL
same,MIC,Staphylococcus aureus [17],0.25 µg/mL
same,MIC,Staphylococcus aureus [18],16 µg/mL
same,MIC,Staphylococcus aureus [19],0.12 µg/mL
same,MIC,Staphylococcus aureus [20],0.06 µg/mL
same,MIC,Escherichia coli [22],1 µg/mL
C[C@@H](O)[C@H]1C(=O)N2C(C(=O)O)=C(CN(C)CC(=O)N3CCN(C)CC3)S[C@H]12,MIC,Enterococcus faecalis [3],16 µg/mL
same,MIC,Escherichia coli [5],1 µg/mL
same,MIC,Escherichia coli [6],1 µg/mL
same,MIC,Escherichia coli [7],1 µg/mL
same,MIC,Escherichia coli [8],1 µg/mL
same,MIC,Escherichia coli [9],0.5 µg/mL
same,MIC,Pseudomonas aeruginosa [10],1 µg/mL
same,MIC,Pseudomonas aeruginosa [11],> 64 µg/mL
same,MIC,Pseudomonas aeruginosa [12],4 µg/mL
same,MIC,Staphylococcus aureus [17],0.5 µg/mL
same,MIC,Staphylococcus aureus [18],4 µg/mL
same,MIC,Staphylococcus aureus [19],0.25 µg/mL
same,MIC,Staphylococcus aureus [20],0.25 µg/mL
same,MIC,Escherichia coli [22],1 µg/mL
C[C@@H](O)[C@H]1C(=O)N2C(C(=O)O)=C(SCCNC=N)C[C@H]12 [IMIPENEM ANHYDROUS],MIC,Enterococcus faecalis [3],0.5 µg/mL
same,MIC,Escherichia coli [5],0.12 µg/mL
same,MIC,Escherichia coli [6],0.25 µg/mL
same,MIC,Escherichia coli [7],0.25 µg/mL
same,MIC,Escherichia coli [8],0.25 µg/mL
same,MIC,Escherichia coli [9],0.12 µg/mL
same,MIC,Pseudomonas aeruginosa [10],0.25 µg/mL
same,MIC,Pseudomonas aeruginosa [11],1 µg/mL
same,MIC,Pseudomonas aeruginosa [12],0.25 µg/mL
same,MIC,Staphylococcus aureus [17],0.12 µg/mL
same,MIC,Staphylococcus aureus [18],0.25 µg/mL
same,MIC,Staphylococcus aureus [19],0.015 µg/mL
same,MIC,Staphylococcus aureus [20],0.015 µg/mL
same,MIC,Escherichia coli [22],0.5 µg/mL
C[C@@H](O)[C@H]1C(=O)N2C(C(=O)O)=C(COC(N)=O)S[C@H]12 [RITIPENEM],MIC,Enterococcus faecalis [3],2 µg/mL
same,MIC,Escherichia coli [5],1 µg/mL
same,MIC,Escherichia coli [6],1 µg/mL
same,MIC,Escherichia coli [7],1 µg/mL
same,MIC,Escherichia coli [8],1 µg/mL
same,MIC,Escherichia coli [9],0.5 µg/mL
same,MIC,Pseudomonas aeruginosa [10],1 µg/mL
same,MIC,Pseudomonas aeruginosa [11],> 64 µg/mL
same,MIC,Pseudomonas aeruginosa [12],0.5 µg/mL
same,MIC,Staphylococcus aureus [17],0.12 µg/mL
same,MIC,Staphylococcus aureus [18],2 µg/mL
same,MIC,Staphylococcus aureus [19],0.12 µg/mL
same,MIC,Staphylococcus aureus [20],0.06 µg/mL
same,MIC,Escherichia coli [22],1 µg/mL
